Experiments:
Assay type in all cases: functional, cell-based
[1] = Antiproliferative activity against human EC9706 cells after 72 hrs by MTT assay; conditions: EC9706, 72 h
Outline: (§1)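 Seeded at 5 × 10^3 cells/well and left 24 h. Medium then replaced with fresh medium holding compound over a range of concentrations, and cells incubated a further 72 h. 0.5 mg/mL MTT in PBS added for 4 h, formazan dissolved in DMSO, absorbance read at 562 nm. IC50 derived from percent inhibition across concentrations.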

[2] = Antiproliferative activity against human ECA109 cells after 72 hrs by MTT assay; conditions: ECa-109, 72 h; outline: as §1
PC-3 = assay: Antiproliferative activity against human PC3 cells after 72 hrs by MTT assay; conditions: PC-3, 72 h; outline: as §1
HCT-116 = assay: Antiproliferative activity against human HCT116 cells after 72 hrs by MTT assay; conditions: HCT-116, 72 h; outline: as §1

IC50 (PC-3)	IC50 (HCT-116)	Structure (SMILES)	IC50 [1]	IC50 [2]
> 100 µM	> 100 µM	C[C@@]12CC[C@@H]3[C@@](CC[C@H]4[C@@]3(C)CCC[C@@]4(C)C(=O)O)(CC1=O)C2 [ISOSTEVIOL]	> 100 µM	> 100 µM
> 100 µM	> 100 µM	CCOC(=O)[C@]1(C)CCC[C@@]2(C)[C@@H]3CC[C@@]4(C)C[C@]3(CC[C@@H]21)CC4=O	> 100 µM	> 100 µM
> 100 µM	> 100 µM	CCOC(=O)[C@]1(C)CCC[C@@]2(C)[C@@H]3CC[C@](C)(C(N)=O)C[C@@]3(C(=O)O)CC[C@@H]21	> 100 µM	> 100 µM
> 100 µM	> 100 µM	CCOC(=O)[C@]1(C)CCC[C@@]2(C)[C@@H]3CC[C@@]4(C)C[C@]3(CC[C@@H]21)C(=O)[C@H]4NC(=S)Nc1cc(C(F)(F)F)cc(C(F)(F)F)c1	> 100 µM	> 100 µM
> 100 µM	> 100 µM	CCOC(=O)[C@]1(C)CCC[C@@]2(C)[C@@H]3CC[C@@]4(C)C[C@]3(CC[C@@H]21)C(=O)[C@H]4O	> 100 µM	> 100 µM
> 100 µM	> 100 µM	CCOC(=O)[C@]1(C)CCC[C@@]2(C)[C@@H]3CC[C@@]4(C)C[C@]3(CC[C@@H]21)[C@@H](O)/C4=N\O	> 100 µM	> 100 µM
> 100 µM	> 100 µM	CCOC(=O)[C@]1(C)CCC[C@@]2(C)[C@@H]3CC[C@](C)(C(=O)O)C[C@@]3(C(=O)O)CC[C@@H]21	> 100 µM	> 100 µM
> 100 µM	> 100 µM	CCOC(=O)[C@]1(C)CCC[C@@]2(C)[C@@H]3CC[C@@]4(C)C[C@]3(CC[C@@H]21)[C@@H](O)[C@H]4NC(=O)[C@@H]1CCCN1	60.7 µM	69.5 µM
> 100 µM	> 100 µM	CCOC(=O)[C@]1(C)CCC[C@@]2(C)[C@@H]3CC[C@@]4(C)C[C@]3(CC[C@@H]21)C(=O)[C@H]4NC(=S)Nc1ccccc1	> 100 µM	> 100 µM
> 100 µM	> 100 µM	CCOC(=O)[C@]1(C)CCC[C@@]2(C)[C@@H]3CC[C@@]4(C)C[C@]3(CC[C@@H]21)[C@H](CNC(C)=O)[C@H]4O	21.2 µM	13.3 µM
> 100 µM	> 100 µM	CCOC(=O)[C@]1(C)CCC[C@@]2(C)[C@@H]3CC[C@@]4(C)C[C@]3(CC[C@@H]21)C[C@H]4O	> 100 µM	> 100 µM
> 100 µM	> 100 µM	CCOC(=O)[C@]1(C)CCC[C@@]2(C)[C@@H]3CC[C@@]4(C)C[C@]3(CC[C@@H]21)C(Br)C4=O (some centres not stated)	> 100 µM	> 100 µM
87.6 µM	> 100 µM	CCOC(=O)[C@]1(C)CCC[C@@]2(C)[C@@H]3CC[C@@]4(C)C[C@]3(CC[C@@H]21)[C@@H](O)[C@H]4O	52.1 µM	90.3 µM
> 100 µM	> 100 µM	CCOC(=O)[C@]1(C)CCC[C@@]2(C)[C@@H]3CC[C@@]4(C)C[C@]3(CC[C@@H]21)[C@H](C=O)[C@H]4O	24.4 µM	26.5 µM
> 100 µM	> 100 µM	CCOC(=O)[C@]1(C)CCC[C@@]2(C)[C@@H]3CC[C@](C)(C#N)C[C@@]3(C(=O)O)CC[C@@H]21	> 100 µM	> 100 µM
40.3 µM	> 100 µM	CCOC(=O)[C@]1(C)CCC[C@@]2(C)[C@@H]3CC[C@]4(C)C=C(C=O)[C@@]3(CC[C@@H]21)C4	> 100 µM	> 100 µM
> 100 µM	> 100 µM	CCOC(=O)[C@]1(C)CCC[C@@]2(C)[C@@H]3CC[C@@]4(C)C[C@]3(CC[C@@H]21)C(=O)[C@H]4NC(=S)Nc1cccc2ccccc12	> 100 µM	> 100 µM

IC50 (PC-3)	IC50 (HCT-116)	Structure (SMILES)	IC50 [1]	IC50 [2]
> 100 µM	> 100 µM	CCOC(=O)[C@]1(C)CCC[C@@]2(C)[C@@H]3CC[C@@]4(C)C[C@]3(CC[C@@H]21)[C@H](C=O)[C@H]4N1CCCC1	> 100 µM	30.3 µM
> 100 µM	> 100 µM	CCOC(=O)[C@]1(C)CCC[C@@]2(C)[C@@H]3CC[C@@]4(C)C[C@]3(CC[C@@H]21)[C@@H](O)[C@H]4NC(=S)Nc1cccc2ccccc12	> 100 µM	90.9 µM
> 100 µM	> 100 µM	CCOC(=O)[C@]1(C)CCC[C@@]2(C)[C@@H]3CC[C@@]4(C)C[C@]3(CC[C@@H]21)C(=O)[C@H]4NC(=O)[C@@H]1CCCN1	> 100 µM	> 100 µM
> 100 µM	> 100 µM	CCOC(=O)[C@]1(C)CCC[C@@]2(C)[C@@H]3CC[C@@]4(C)C[C@]3(CC[C@@H]21)C(=O)/C4=N\O	> 100 µM	> 100 µM
> 100 µM	> 100 µM	CCOC(=O)[C@]1(C)CCC[C@@]2(C)[C@@H]3CC[C@@]4(C)C[C@]3(CC[C@@H]21)[C@H](CO)[C@H]4O	91.6 µM	43.3 µM
20.6 µM	14.3 µM	CCOC(=O)[C@]1(C)CCC[C@@]2(C)[C@@H]3CC[C@@]4(C)C[C@]3(CC[C@@H]21)[C@@H](O)[C@H]4NC(=S)Nc1cc(C(F)(F)F)cc(C(F)(F)F)c1	24.1 µM	45.8 µM
> 100 µM	> 100 µM	CCOC(=O)[C@]1(C)CCC[C@@]2(C)[C@@H]3CC[C@](C)(C#N)C[C@@]3(C=O)CC[C@@H]21	> 100 µM	> 100 µM
> 100 µM	> 100 µM	CCOC(=O)[C@]1(C)CCC[C@@]2(C)[C@@H]3CC[C@@]4(C)C[C@]3(CC[C@@H]21)C(=O)[C@H]4N	97.2 µM	> 100 µM
> 100 µM	> 100 µM	CCOC(=O)[C@]1(C)CCC[C@@]2(C)[C@@H]3CC[C@@]4(C)C[C@]3(CC[C@@H]21)[C@@H](O)[C@H]4NC(=S)Nc1ccccc1	> 100 µM	72.3 µM
> 100 µM	> 100 µM	CCOC(=O)[C@]1(C)CCC[C@@]2(C)[C@@H]3CC[C@@]4(C)C[C@]3(CC[C@@H]21)[C@H](CNC(C)=O)[C@H]4OC(C)=O	> 100 µM	> 100 µM
15.3 µM	12.2 µM	CCOC(=O)[C@]1(C)CCC[C@@]2(C)[C@@H]3CC[C@@]4(C)C[C@]3(CC[C@@H]21)[C@@H](CN)[C@@H]4O	4.01 µM	5.02 µM
> 100 µM	> 100 µM	C[C@]12CC[C@H]3[C@]4(C)CCC[C@@](C)(CO)[C@H]4CC[C@@]3(C1)[C@@H](O)/C2=N\O	> 100 µM	> 100 µM
25.4 µM	20.1 µM	CCOC(=O)[C@]1(C)CCC[C@@]2(C)[C@@H]3CC[C@@]4(C)C[C@]3(CC[C@@H]21)[C@@H](O)[C@H]4N	19.3 µM	41.3 µM
> 100 µM	> 100 µM	CCOC(=O)[C@]1(C)CCC[C@@]2(C)[C@@H]3CC[C@@]4(C)C[C@]3(CC[C@@H]21)C(=O)OC4=O	> 100 µM	> 100 µM
> 100 µM	> 100 µM	CCOC(=O)[C@]1(C)CCC[C@@]2(C)[C@@H]3CC[C@@]4(C)C[C@]3(CC[C@@H]21)[C@H](/C=N/O)[C@H]4O	56.6 µM	17.9 µM
> 100 µM	> 100 µM	CCOC(=O)[C@]1(C)CCC[C@@]2(C)[C@@H]3CC[C@@]4(C)C[C@]3(CC[C@@H]21)C(=O)C4=O	> 100 µM	> 100 µM

Reference: ChEMBL document CHEMBL2069210, “D-ring modified novel isosteviol derivatives: design, synthesis and cytotoxic activity evaluation” (Bioorg Med Chem Lett, 2012)
